Assay results reported in ChEMBL document CHEMBL5303300, “EUbOPEN Chemogenomics Library - Multiplex” (2023).
Several values for one entry are separate records, joined by “and”; a condition that tells them apart may be missing. Equal entries are not always repeated.

Tested on: U2OS
Experiment: Multiplex assay against U2OS
Type: toxicity, cell-based
Conditions: human, number of replicates 2
In short: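 Phenotypes for tubulin, mitochondrial mass and membrane permeability are expressed as per cents of healthy-nucleus cells. Cells were stained live at seeding with Hoechst33342, BioTracker Green Microtubule Cytoskeleton Dye, MitoTracker Red and Annexin V Alexa Fluor 680, then imaged after compound addition on a CQ1 microscope at 37°C and 5% CO2. Machine-learning gating in CellPathfinder separated Hoechst high-intensity objects from normal cells, divided normal cells by nuclear state (healthy, pyknosed, fragmented) and divided pyknosed cells into mitotic or apoptotic.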

[1] = 12 h, 1 µM, compound concentration 1 uM
[2] = 12 h, 10 µM, compound concentration 10 uM
[3] = 24 h, 1 µM, compound concentration 1 uM
[4] = 24 h, 10 µM, compound concentration 10 uM
[5] = 48 h, 1 µM, compound concentration 1 uM
[6] = 48 h, 10 µM, compound concentration 10 uM

## CC(C)N(CCCCOCC(=O)NS(C)(=O)=O)c1cnc(-c2ccccc2)c(-c2ccccc2)n1 [SELEXIPAG]
[1]
  Population Apoptotic (%): 100% and 38%
  Population Fragmented Nuclei (%): 14% and 4%
  Population Healthy Nuclei (%): 76% and 84%
  Population Hoechst High Intensity Objects (%): 0%
  Population Membrane Permeable-Phenotype (%): 0% and 1%
  Population Mitochondria Different-Phenotype (%): 6% and 0%
  Population Normal (%): 100% and 99%
  Population Pyknosed Nuclei (%): 9% and 11%
  Population Tubulin-Different-Phenotype (%): 81% and 85%
[2]
  Population Apoptotic (%): 33% and 45%
  Population Fragmented Nuclei (%): 11% and 3%
  Population Healthy Nuclei (%): 82% and 88%
  Population Hoechst High Intensity Objects (%): 0%
  Population Membrane Permeable-Phenotype (%): 2% and 1%
  Population Mitochondria Different-Phenotype (%): 0%
  Population Mitotic Cells (%): 66% and 54%
  Population Normal (%): 100% and 99%
  Population Pyknosed Nuclei (%): 6% and 8%
  Population Tubulin-Different-Phenotype (%): 97% and 87%
[3]
  Population Apoptotic (%): 50% and 46%
  Population Fragmented Nuclei (%): 5% and 2%
  Population Healthy Nuclei (%): 88% and 89%
  Population Hoechst High Intensity Objects (%): 0%
  Population Membrane Permeable-Phenotype (%): 3% and 1%
  Population Mitochondria Different-Phenotype (%): 0%
  Population Mitotic Cells (%): 50% and 53%
  Population Normal (%): 100%
  Population Pyknosed Nuclei (%): 5% and 8%
  Population Tubulin-Different-Phenotype (%): 84% and 91%
[4]
  Population Apoptotic (%): 75% and 46%
  Population Healthy Nuclei (%): 73% and 89%
  Population Hoechst High Intensity Objects (%): 0%
  Population Membrane Permeable-Phenotype (%): 0% and 1%
  Population Mitochondria Different-Phenotype (%): 0%
  Population Mitotic Cells (%): 25% and 53%
  Population Normal (%): 100% and 99%
  Population Pyknosed Nuclei (%): 6%
  Population Tubulin-Different-Phenotype (%): 100% and 94%
[5]
  Population Apoptotic (%): 22% and 50%
  Population Healthy Nuclei (%): 67% and 94%
  Population Hoechst High Intensity Objects (%): 0%
  Population Membrane Permeable-Phenotype (%): 0% and 1%
  Population Mitochondria Different-Phenotype (%): 0%
  Population Mitotic Cells (%): 77% and 50%
  Population Normal (%): 100%
  Population Tubulin-Different-Phenotype (%): 85% and 93%
[6]
  Population Apoptotic (%): 36% and 56%
  Population Fragmented Nuclei (%): 6% and 4%
  Population Healthy Nuclei (%): 83% and 90%
  Population Hoechst High Intensity Objects (%): 0%
  Population Membrane Permeable-Phenotype (%): 1%
  Population Mitochondria Different-Phenotype (%): 0%
  Population Mitotic Cells (%): 63% and 43%
  Population Normal (%): 100% and 99%
  Population Pyknosed Nuclei (%): 9% and 4%
  Population Tubulin-Different-Phenotype (%): 97% and 94%

## Cc1cccc(S(=O)(=O)N(C)[C@H](C)CCN2CCC(C)CC2)c1.Cl
[1]
  Population Apoptotic (%): 72% and 100%
  Population Fragmented Nuclei (%): 5% and 14%
  Population Healthy Nuclei (%): 84% and 82%
  Population Hoechst High Intensity Objects (%): 0%
  Population Membrane Permeable-Phenotype (%): 0%
  Population Mitochondria Different-Phenotype (%): 0%
  Population Normal (%): 100%
  Population Pyknosed Nuclei (%): 10% and 2%
[2]
  Population Apoptotic (%): 50%
  Population Healthy Nuclei (%): 53% and 89%
  Population Hoechst High Intensity Objects (%): 0%
  Population Membrane Permeable-Phenotype (%): 0%
  Population Mitochondria Different-Phenotype (%): 0% and 1%
  Population Mitotic Cells (%): 50%
  Population Normal (%): 100%
  Population Tubulin-Different-Phenotype (%): 42% and 46%
[3]
  Population Apoptotic (%): 41% and 14%
  Population Fragmented Nuclei (%): 4% and 10%
  Population Healthy Nuclei (%): 83% and 71%
  Population Hoechst High Intensity Objects (%): 0%
  Population Membrane Permeable-Phenotype (%): 1% and 0%
  Population Mitochondria Different-Phenotype (%): 0%
  Population Mitotic Cells (%): 58% and 85%
  Population Normal (%): 100%
  Population Pyknosed Nuclei (%): 11% and 17%
[4]
  Population Apoptotic (%): 80% and 54%
  Population Healthy Nuclei (%): 54% and 91%
  Population Hoechst High Intensity Objects (%): 0%
  Population Membrane Permeable-Phenotype (%): 0% and 2%
  Population Mitochondria Different-Phenotype (%): 0% and 1%
  Population Mitotic Cells (%): 20% and 45%
  Population Normal (%): 100%
  Population Tubulin-Different-Phenotype (%): 58% and 56%
[5]
  Population Apoptotic (%): 59% and 46%
  Population Fragmented Nuclei (%): 2% and 12%
  Population Healthy Nuclei (%): 89% and 68%
  Population Hoechst High Intensity Objects (%): 0%
  Population Membrane Permeable-Phenotype (%): 2% and 0%
  Population Mitochondria Different-Phenotype (%): 0%
  Population Mitotic Cells (%): 40% and 53%
  Population Normal (%): 100%
  Population Pyknosed Nuclei (%): 8% and 18%
  Population Tubulin-Different-Phenotype (%): 86% and 42%
[6]
  Population Apoptotic (%): 30% and 62%
  Population Healthy Nuclei (%): 92% and 51%
  Population Hoechst High Intensity Objects (%): 0%
  Population Mitochondria Different-Phenotype (%): 0%
  Population Mitotic Cells (%): 69% and 37%
  Population Normal (%): 99% and 100%
  Population Tubulin-Different-Phenotype (%): 62% and 46%

## Cc1ccc(C(=O)Nc2cc(N3CCN(C)CC3)cc(C(F)(F)F)c2)cc1-n1cc(-c2cnn(C)c2C)nn1.Cl
[1]
  Population Apoptotic (%): 25% and 60%
  Population Healthy Nuclei (%): 70% and 79%
  Population Hoechst High Intensity Objects (%): 0%
  Population Membrane Permeable-Phenotype (%): 12% and 17%
  Population Mitotic Cells (%): 75% and 39%
  Population Normal (%): 100%
  Population Pyknosed Nuclei (%): 8% and 17%
  Population Tubulin-Different-Phenotype (%): 69% and 29%
[2]
  Population Apoptotic (%): 60% and 83%
  Population Healthy Nuclei (%): 69% and 51%
  Population Hoechst High Intensity Objects (%): 0%
  Population Membrane Permeable-Phenotype (%): 28% and 37%
  Population Mitochondria Different-Phenotype (%): 42% and 62%
  Population Mitotic Cells (%): 39% and 16%
  Population Normal (%): 100%
  Population Pyknosed Nuclei (%): 24% and 19%
  Population Tubulin-Different-Phenotype (%): 86% and 87%
[3]
  Population Apoptotic (%): 31% and 70%
  Population Healthy Nuclei (%): 55% and 73%
  Population Hoechst High Intensity Objects (%): 0%
  Population Membrane Permeable-Phenotype (%): 0% and 9%
  Population Mitotic Cells (%): 68% and 29%
  Population Normal (%): 100%
  Population Pyknosed Nuclei (%): 27% and 24%
  Population Tubulin-Different-Phenotype (%): 68% and 44%
  Total Cell Count: 69 and 193
[4]
  Population Apoptotic (%): 85%
  Population Fragmented Nuclei (%): 28% and 10%
  Population Healthy Nuclei (%): 46% and 50%
  Population Hoechst High Intensity Objects (%): 3% and 0%
  Population Membrane Permeable-Phenotype (%): 23% and 42%
  Population Mitochondria Different-Phenotype (%): 38% and 55%
  Population Mitotic Cells (%): 14%
  Population Normal (%): 96% and 99%
  Population Pyknosed Nuclei (%): 25% and 38%
  Population Tubulin-Different-Phenotype (%): 69% and 89%
[5]
  Population Apoptotic (%): 69% and 75%
  Population Fragmented Nuclei (%): 9% and 3%
  Population Healthy Nuclei (%): 65% and 72%
  Population Hoechst High Intensity Objects (%): 0%
  Population Membrane Permeable-Phenotype (%): 4% and 8%
  Population Mitotic Cells (%): 30% and 24%
  Population Normal (%): 100% and 99%
  Population Pyknosed Nuclei (%): 24%
  Population Tubulin-Different-Phenotype (%): 72% and 41%
[6]
  Population Apoptotic (%): 92% and 100%
  Population Healthy Nuclei (%): 21% and 26%
  Population Hoechst High Intensity Objects (%): 0%
  Population Membrane Permeable-Phenotype (%): 52% and 22%
  Population Mitochondria Different-Phenotype (%): 63% and 55%
  Population Mitotic Cells (%): 7% and 0%
  Population Normal (%): 99% and 100%
  Population Pyknosed Nuclei (%): 67% and 38%
  Population Tubulin-Different-Phenotype (%): 86% and 66%
